ChEMBL document CHEMBL1129428 (J Med Chem, 1996)

How the values were obtained:
[1] = tested on: Rattus norvegicus; assay: Compound was tested for anticonvulsant activity after Oral Administration into Rats by using MES screen test after 4h,dose 12.5 mg/kg; number of rats out of four which were protected; format: functional
How it was run: (§1)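 Rats received the compound orally. […] Rats were tested in the MES screen at 0.25, 0.5, 1, 2 and 4 h. Each value is the number of rats protected out of 4. The test followed NINDS procedures.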

[2] = tested on: Rattus norvegicus; assay: Anticonvulsant activity after oral administration into rats; format: functional; parameters: concentration or dose not given beside the values
[3] = tested on: Rattus norvegicus; assay: Compound was tested for anticonvulsant activity after Oral Administration into Rats by using MES screen test after 2h,dose 12.5 mg/kg; number of rats out of four which were protected; format: functional; how it was run: as §1
[4] = Protection index = TD50/ED50 (MES); details: mouse, in vivo; read-out: PI
[5] = tested on: Mus musculus; assay: Anticonvulsant activity after intraperitoneal injection into mice by using MES screen test after 0.5 hr; format: functional
[6] = tested on: Mus musculus; assay: Anticonvulsant activity after intraperitoneal injection into mice by using scPTZ screen after 0.5 hr; format: functional
[7] = Protection index = TD50/ED50; format: ADME; details: read-out: PI
[8] = tested on: Mus musculus; assay: Compound was tested for anticonvulsant activity after intraperitoneal injection into mice by using scPTZ screen test after 1 hr; format: functional; details: ip
How it was run: (§2)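 Quantitative intraperitoneal mouse testing in the MES, scPTZ or rotorod neurotoxicity screens at the peak time given for each compound (0.25–2 h). ED50 or TD50 reported in mg/kg with 95% CI and slope (SE).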

[9] = tested on: Mus musculus; assay: Anticonvulsant activity after intraperitoneal injection into mice measured in a maximal electroshock scree (MES) screen; format: functional
[10] = tested on: Rattus norvegicus; assay: Compound was tested for anticonvulsant activity after Oral Administration into Rats by using MES screen test after 0.25h,dose 12.5 mg/kg; No activity was demonstarted; format: functional, organism-based; parameters: dose 12.5 mg/kg; how it was run: as §1
[11] = tested on: Rattus norvegicus; assay: Compound was tested for anticonvulsant activity after Oral Administration into Rats by using MES screen test after 1h,dose 12.5 mg/kg; number of rats out of four which were protected; format: functional; how it was run: as §1
[12] = Compound was tested for toxicity after intraperitoneal injection into mice by using neurotoxicity screen test after 1 hr; format: organism-based; details: mouse, in vivo, ip; how it was run: as §2
[13] = tested on: Mus musculus; assay: Compound was tested for anticonvulsant activity after intraperitoneal injection into mice by using MES screen test after 1 hr; format: functional; details: ip; how it was run: as §2
[14] = tested on: Rattus norvegicus; assay: Compound was tested for anticonvulsant activity after Oral Administration into Rats by using MES screen test after 4h,dose 30 mg/kg; number of rats out of four which were protected; format: functional; how it was run: as §1
[15] = tested on: Rattus norvegicus; assay: Compound was tested for anticonvulsant activity after Oral Administration into Rats by using MES screen test after 0.25h,dose 30 mg/kg; number of rats out of four which were protected; format: functional; how it was run: as §1
[16] = tested on: Rattus norvegicus; assay: Compound was tested for anticonvulsant activity after Oral Administration into Rats by using MES screen test after 2h,dose 30 mg/kg; number of rats out of four which were protected; format: functional; how it was run: as §1
[17] = tested on: Rattus norvegicus; assay: Compound was tested for anticonvulsant activity after Oral Administration into Rats by using MES screen test after 1h,dose 30 mg/kg; number of rats out of four which were protected; format: functional; how it was run: as §1
[18] = tested on: Mus musculus; assay: Anticonvulsant activity after intraperitoneal injection into mice by using scPTZ screen test after 4 hr; format: functional
[19] = tested on: Rattus norvegicus; assay: Compound was tested for anticonvulsant activity after Oral Administration into Rats by using MES screen test after 0.5h,dose 30 mg/kg; number of rats out of four which were protected; format: functional; how it was run: as §1
[20] = tested on: Mus musculus; assay: Compound was tested for toxicity after intraperitoneal injection into mice by using toxicity screen test after 4 hr; format: organism-based; details: in vivo, ip
How it was run: (§3)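 Mice injected intraperitoneally at 30, 100 and 300 mg/kg and examined 0.5 and 4 h afterwards. Each entry is the minimum dose giving activity (MES protection, scPTZ protection, or rotorod failure for neurotoxicity) in half or more of the mice. Activity is called absent if nothing occurs at 300 mg/kg.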

[21] = tested on: Mus musculus; assay: Toxicity after intraperitoneal injection into mice by using toxicity screen test after 0.5 hr; format: organism-based; details: in vivo, ip; how it was run: as §3
[22] = Partition coefficient (logP); format: physicochemical; details: octanol/water
How it was run: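 Partition between 1-octanol and buffer at pH 7.4, with solutions prepared in 1-octanol before buffer is added. Quantified by UV, using λmax and ε values measured in 1-octanol.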

[23] = tested on: Rattus norvegicus; assay: Compound was tested for anticonvulsant activity after Oral Administration into Rats by using MES screen test after 2h,dose 50 mg/kg; number of rats out of four which were protected; format: functional; how it was run: as §1
[24] = tested on: Rattus norvegicus; assay: Compound was tested for anticonvulsant activity after Oral Administration into Rats by using MES screen test after 1h,dose 50 mg/kg; number of rats out of four which were protected; format: functional; how it was run: as §1
[25] = tested on: Rattus norvegicus; assay: Compound was tested for anticonvulsant activity after Oral Administration into Rats by using MES screen test after 0.25h,dose 50 mg/kg; No activity was demonstarted; format: functional, organism-based; parameters: dose 50 mg/kg; how it was run: as §1
[26] = tested on: Rattus norvegicus; assay: Compound was tested for anticonvulsant activity after Oral Administration into Rats by using MES screen test after 0.5h,dose 50 mg/kg; number of rats out of four which were protected; format: functional; how it was run: as §1
[27] = tested on: Rattus norvegicus; assay: Compound was tested for anticonvulsant activity after Oral Administration into Rats by using MES screen test after 4h,dose 50 mg/kg; number of rats out of four which were protected; format: functional; how it was run: as §1
[28] = tested on: Rattus norvegicus; assay: Compound was tested for anticonvulsant activity after Oral Administration into rat by using MES screen test after 2 hr; format: functional
How it was run: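 Rats dosed orally, typically at 50 mg/kg first, then mostly 12.5 mg/kg (some compounds at 30 mg/kg), and tested by maximal electroshock. Four rats per compound, scored at 0.25, 0.5, 1, 2 and 4 h as the number of rats protected out of 4.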

[29] = tested on: Rattus norvegicus; assay: Compound was tested for anticonvulsant activity after Oral Administration into Rats by using MES screen test after 1h,dose 12.5 mg/kg; No activity was demonstarted; format: functional, organism-based; parameters: dose 12.5 mg/kg; how it was run: as §1
[30] = tested on: Rattus norvegicus; assay: Compound was tested for anticonvulsant activity after Oral Administration into Rats by using MES screen test after 0.5h,dose 12.5 mg/kg; No activity was demonstarted; format: functional, organism-based; parameters: dose 12.5 mg/kg; how it was run: as §1
[31] = Compound was tested for toxicity after intraperitoneal injection into mice by using neurotoxicity screen test after 2 hr; format: organism-based; details: mouse, in vivo, ip; how it was run: as §2
[32] = tested on: Rattus norvegicus; assay: Compound was tested for anticonvulsant activity after Oral Administration into Rats by using MES screen test after 0.25h,dose 50 mg/kg; number of rats out of four which were protected; format: functional; how it was run: as §1
[33] = Compound was tested for toxicity after oral administration in rat by using neurotoxicity screen test after 0.25-24 hr; format: organism-based; details: in vivo
How it was run: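 Rat neurotoxicity after oral dosing, observed at 0.25, 0.5, 1, 2, 4, 6, 8 and 24 h (8 h omitted for one compound).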

[34] = tested on: Rattus norvegicus; assay: Compound was tested for anticonvulsant activity after Oral Administration into Rats by using MES screen test after 2h,dose 12.5 mg/kg; No activity was demonstarted; format: functional, organism-based; parameters: dose 12.5 mg/kg; how it was run: as §1
[35] = tested on: Rattus norvegicus; assay: Compound was tested for anticonvulsant activity after Oral Administration into Rats by using MES screen test after 0.25h,dose 12.5 mg/kg; number of rats out of four which were protected; format: functional; how it was run: as §1
[36] = tested on: Rattus norvegicus; assay: Compound was tested for anticonvulsant activity after Oral Administration into Rats by using MES screen test after 4h,dose 12.5 mg/kg; No activity was demonstarted; format: functional, organism-based; parameters: dose 12.5 mg/kg; how it was run: as §1

## C/C(=N/NC(N)=O)c1ccc(Oc2ccc(C)cc2)cc1
[1]
  Activity: 4
[2]
  Activity: 1
[3]
  Activity: 4
[4]
  selectivity ratio: 10.3
[5]
  Dose: 30 mg/kg
[6]
  Dose: 30 mg/kg
[7]
  selectivity ratio: 3.09
[8]
  ED50: 18.7 mg/kg
[9]
  Dose: 100 mg/kg
[10]
  Activity: No activity
[11]
  Activity: 2
[12]
  TD50 at 1 h: 57.9 mg/kg
[13]
  ED50: 5.62 mg/kg

## Cc1cccc(C)c1Oc1ccc(/C=N/NC(N)=O)cc1
[14]
  Activity: 4
[15]
  Activity: 1
[16]
  Activity: 4
[17]
  Activity: 4
[5]
  Dose: 30 mg/kg
[6]
  Dose: 30 mg/kg
[18]
  Dose: 100 mg/kg
[19]
  Activity: 4
[20]
  Dose: 300 mg/kg
[9]
  Dose: 100 mg/kg
[21]
  Dose: 300 mg/kg

## NC(=O)N/N=C/c1ccc(Oc2ccccc2)cc1
[22]
  logP: 2.66
[23]
  Activity: 4
[24]
  Activity: 4
[5]
  Dose: 100 mg/kg
[25]
  Activity: No activity
[26]
  Activity: 3
[9]
  Dose: 300 mg/kg
[27]
  Activity: 4

## C/C(=N/NC(N)=O)c1ccc(Sc2ccc(F)cc2)cc1
[14]
  Activity: 4
[15]
  Activity: 3
[16]
  Activity: 4
[28]
  ED50: 9.11 mg/kg
[17]
  Activity: 4
[5]
  Dose: 100 mg/kg
[18]
  Dose: 300 mg/kg
[19]
  Activity: 4
[20]
  Dose: 300 mg/kg
[9]
  Dose: 30 mg/kg
[21]
  Dose: 300 mg/kg

## C/C(=N/NC(N)=O)c1ccccc1Oc1ccc(F)cc1
[14]
  Activity: 2
[15]
  Activity: 1
[16]
  Activity: 3
[28]
  ED50: 43.4 mg/kg
[17]
  Activity: 3
[19]
  Activity: 1

## NC(=O)N/N=C\c1ccc(Oc2ccc(-c3ccccc3)cc2)cc1
[1]
  Activity: 1
[3]
  Activity: 3
[29]
  Activity: No activity
[18]
  Dose: 300 mg/kg
[30]
  Activity: No activity
[20]
  Dose: 300 mg/kg
[9]
  Dose: 300 mg/kg
[10]
  Activity: No activity

## Cc1ccc(Oc2ccc(/C=N/NC(N)=O)cc2)cc1
[23]
  Activity: 4
[28]
  ED50: 3.43 mg/kg
[24]
  Activity: 4
[5]
  Dose: 30 mg/kg
[7]
  selectivity ratio: 2.3
[8]
  ED50: 88.6 mg/kg
[26]
  Activity: 4
[9]
  Dose: 100 mg/kg
[27]
  Activity: 4
[31]
  TD50 at 2 h: 204 mg/kg
[32]
  Activity: 3
[13]
  ED50: 14.7 mg/kg
[33]
  TD50: > 500 mg/kg

## NC(=O)N/N=C\c1ccc(OC(=O)c2ccc(Cl)cc2)cc1
[1]
  Activity: 2
[34]
  Activity: No activity
[30]
  Activity: No activity
[9]
  Dose: 300 mg/kg
[11]
  Activity: 1
[35]
  Activity: 1

## Cc1cc(C)cc(Oc2ccc(/C=N/NC(N)=O)cc2)c1
[2]
  Activity: 4
[3]
  Activity: 2
[5]
  Dose: 30 mg/kg
[6]
  Dose: 300 mg/kg
[9]
  Dose: 300 mg/kg
[36]
  Activity: No activity
[10]
  Activity: No activity
[11]
  Activity: 3

## C/C(=N/NC(N)=O)c1ccc(Sc2ccc(C)cc2)cc1
[1]
  Activity: 4
[3]
  Activity: 3
[29]
  Activity: No activity
[5]
  Dose: 100 mg/kg
[6]
  Dose: 100 mg/kg
[30]
  Activity: No activity
[9]
  Dose: 100 mg/kg
[10]
  Activity: No activity
